# Data taken from ChEMBL document CHEMBL5058577, “EUbOPEN Chemogenomics Library 2 (Multiplex)” (2022).
# System: U2OS
# Assay: Multiplex assay against U2OS
# Assay type: toxicity, cell-based
# Conditions: human
# Summary of the method: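 Cells were classed with CellPathfinder machine-learning gating, first as Hoechst high-intensity objects or normal cells, then (normal cells) as healthy, pyknosed or fragmented nuclei, and finally (pyknosed cells) as mitotic or apoptotic. Staining of live cells at seeding used Hoechst33342, BioTracker Green Microtubule Cytoskeleton Dye, MitoTracker Red and Annexin V Alexa Fluor 680, with imaging on a CQ1 microscope at 37°C and 5% CO2 after compound addition. Tubulin, mitochondrial-mass and membrane-permeability phenotypes are per cents of healthy-nucleus cells.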
# [1] = 12 h, 1 µM, compound concentration 1 uM, replicate 1
# [2] = 12 h, 1 µM, compound concentration 1 uM, replicate 2
# [3] = 12 h, 10 µM, compound concentration 10 uM, replicate 1
# [4] = 12 h, 10 µM, compound concentration 10 uM, replicate 2
# [5] = 24 h, 1 µM, compound concentration 1 uM, replicate 1
# [6] = 24 h, 1 µM, compound concentration 1 uM, replicate 2
# [7] = 24 h, 10 µM, compound concentration 10 uM, replicate 1
# [8] = 24 h, 10 µM, compound concentration 10 uM, replicate 2
# [9] = 48 h, 1 µM, compound concentration 1 uM, replicate 1
# [10] = 48 h, 1 µM, compound concentration 1 uM, replicate 2
# [11] = 48 h, 10 µM, compound concentration 10 uM, replicate 1
# [12] = 48 h, 10 µM, compound concentration 10 uM, replicate 2
structure (smiles),measurement,setting,value
COc1ccc2c(c1OCc1ccccc1)C[C@@H](C(=O)O)N(C(=O)C(c1ccccc1)c1ccccc1)C2 [OLODANRIGAN],Population Apoptotic (%),[1],82%
same,Population Fragmented Nuclei (%),[1],31%
same,Population Healthy Nuclei (%),[1],59%
same,Population Hoechst High Intensity Objects (%),[1],2%
same,Population Membrane Permeable-Phenotype (%),[1],4%
same,Population Mitochondria Different-Phenotype (%),[1],0%
same,Population Mitotic Cells (%),[1],17%
same,Population Normal (%),[1],97%
same,Population Pyknosed Nuclei (%),[1],8%
same,Population Tubulin-Different-Phenotype (%),[1],1%
same,Total Cell Count,[1],286
same,Population Apoptotic (%),[2],66%
same,Population Fragmented Nuclei (%),[2],18%
same,Population Healthy Nuclei (%),[2],75%
same,Population Hoechst High Intensity Objects (%),[2],3%
same,Population Membrane Permeable-Phenotype (%),[2],6%
same,Population Mitochondria Different-Phenotype (%),[2],4%
same,Population Mitotic Cells (%),[2],33%
same,Population Normal (%),[2],96%
same,Population Pyknosed Nuclei (%),[2],5%
same,Population Tubulin-Different-Phenotype (%),[2],2%
same,Total Cell Count,[2],112
same,Population Apoptotic (%),[3],78%
same,Population Fragmented Nuclei (%),[3],30%
same,Population Healthy Nuclei (%),[3],64%
same,Population Hoechst High Intensity Objects (%),[3],1%
same,Population Membrane Permeable-Phenotype (%),[3],6%
same,Population Mitochondria Different-Phenotype (%),[3],1%
same,Population Mitotic Cells (%),[3],21%
same,Population Normal (%),[3],98%
same,Population Pyknosed Nuclei (%),[3],5%
same,Population Tubulin-Different-Phenotype (%),[3],2%
same,Total Cell Count,[3],273
same,Population Apoptotic (%),[4],81%
same,Population Fragmented Nuclei (%),[4],26%
same,Population Healthy Nuclei (%),[4],63%
same,Population Hoechst High Intensity Objects (%),[4],0%
same,Population Membrane Permeable-Phenotype (%),[4],2%
same,Population Mitotic Cells (%),[4],18%
same,Population Normal (%),[4],99%
same,Population Pyknosed Nuclei (%),[4],10%
same,Total Cell Count,[4],110
same,Population Apoptotic (%),[5],87%
same,Population Fragmented Nuclei (%),[5],25%
same,Population Healthy Nuclei (%),[5],64%
same,Population Hoechst High Intensity Objects (%),[5],0%
same,Population Membrane Permeable-Phenotype (%),[5],2%
same,Population Mitochondria Different-Phenotype (%),[5],0%
same,Population Mitotic Cells (%),[5],12%
same,Population Normal (%),[5],99%
same,Population Pyknosed Nuclei (%),[5],10%
same,Population Tubulin-Different-Phenotype (%),[5],2%
same,Total Cell Count,[5],311
same,Population Apoptotic (%),[6],55%
same,Population Fragmented Nuclei (%),[6],18%
same,Population Healthy Nuclei (%),[6],74%
same,Population Hoechst High Intensity Objects (%),[6],2%
same,Population Membrane Permeable-Phenotype (%),[6],9%
same,Population Mitochondria Different-Phenotype (%),[6],6%
same,Population Mitotic Cells (%),[6],44%
same,Population Normal (%),[6],97%
same,Population Pyknosed Nuclei (%),[6],6%
same,Population Tubulin-Different-Phenotype (%),[6],5%
same,Total Cell Count,[6],143
same,Population Apoptotic (%),[7],83%
same,Population Fragmented Nuclei (%),[7],27%
same,Population Healthy Nuclei (%),[7],66%
same,Population Hoechst High Intensity Objects (%),[7],1%
same,Population Membrane Permeable-Phenotype (%),[7],4%
same,Population Mitochondria Different-Phenotype (%),[7],0%
same,Population Mitotic Cells (%),[7],16%
same,Population Normal (%),[7],98%
same,Population Pyknosed Nuclei (%),[7],5%
same,Population Tubulin-Different-Phenotype (%),[7],1%
same,Total Cell Count,[7],318
same,Population Apoptotic (%),[8],50%
same,Population Fragmented Nuclei (%),[8],22%
same,Population Healthy Nuclei (%),[8],72%
same,Population Hoechst High Intensity Objects (%),[8],0%
same,Population Mitochondria Different-Phenotype (%),[8],1%
same,Population Mitotic Cells (%),[8],50%
same,Population Normal (%),[8],100%
same,Population Pyknosed Nuclei (%),[8],4%
same,Population Tubulin-Different-Phenotype (%),[8],2%
same,Total Cell Count,[8],123
same,Population Apoptotic (%),[9],91%
same,Population Fragmented Nuclei (%),[9],22%
same,Population Healthy Nuclei (%),[9],70%
same,Population Hoechst High Intensity Objects (%),[9],3%
same,Population Membrane Permeable-Phenotype (%),[9],4%
same,Population Mitochondria Different-Phenotype (%),[9],1%
same,Population Mitotic Cells (%),[9],8%
same,Population Normal (%),[9],96%
same,Population Pyknosed Nuclei (%),[9],7%
same,Population Tubulin-Different-Phenotype (%),[9],2%
same,Total Cell Count,[9],483
same,Population Apoptotic (%),[10],78%
same,Population Fragmented Nuclei (%),[10],14%
same,Population Healthy Nuclei (%),[10],77%
same,Population Hoechst High Intensity Objects (%),[10],4%
same,Population Membrane Permeable-Phenotype (%),[10],3%
same,Population Mitochondria Different-Phenotype (%),[10],3%
same,Population Mitotic Cells (%),[10],21%
same,Population Normal (%),[10],95%
same,Total Cell Count,[10],184
same,Population Apoptotic (%),[11],88%
same,Population Fragmented Nuclei (%),[11],20%
same,Population Healthy Nuclei (%),[11],71%
same,Population Hoechst High Intensity Objects (%),[11],1%
same,Population Membrane Permeable-Phenotype (%),[11],5%
same,Population Mitochondria Different-Phenotype (%),[11],1%
same,Population Mitotic Cells (%),[11],11%
same,Population Normal (%),[11],98%
same,Population Pyknosed Nuclei (%),[11],8%
same,Population Tubulin-Different-Phenotype (%),[11],3%
same,Total Cell Count,[11],451
same,Population Apoptotic (%),[12],85%
same,Population Fragmented Nuclei (%),[12],18%
same,Population Healthy Nuclei (%),[12],77%
same,Population Membrane Permeable-Phenotype (%),[12],7%
same,Population Mitochondria Different-Phenotype (%),[12],6%
same,Population Mitotic Cells (%),[12],14%
same,Population Pyknosed Nuclei (%),[12],4%
same,Population Tubulin-Different-Phenotype (%),[12],5%
same,Total Cell Count,[12],163
